Sampled rows, rich in hits. Any-hit rate of the full collection: about 3.8%.
T cell HTS: T cell immune modulators affecting CD8 T cell-vesicle binding. 2C CD8+ T cell-vesicle binding, flow cytometry; stronger effect = lower value. response (vesicle binding), % at 7 µM. 330,000 tested, 0.068% active;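 active = response, share of CD8 T cells binding vesicles, and their 90th percentile fluorescence all below set limits, cut at about 80% in these data, passing the limit was not always enough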;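 note: values below 100% mean blocked vesicle binding to the CD8+ T cells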
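Also added: QL9-peptide-loaded Drosophila micro-vesicles bearing Ld, ICAM-1 and B7-1; Test system: purified 2C TCR transgenic mouse naive CD8+ T cells; Measured by: cytometric PE anti-B7-1 and Alexa647 anti-CD8 signals after 1% paraformaldehyde fixation; Timing: binding step 1.5 h, 37 °C, antibody labelling 20 min, ice.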
Exocytosis inh: blocks lytic granule exocytosis; TALL-104 LAMP-1 surface exposure, flow cytometry; cells stimulated with thapsigargin and PMA; inhibition, % at 10 µM; 360,000 tested, 0.66% active; AID 651702;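 active = inhibition above about 55%, limit read from the data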
rCAG binder: r(CAG) repeat RNA binding. TO-PRO-1 dye displacement fluorescence. inhibition, % at 3 µM. 370,000 tested, 1.3% active. AID 651821;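 active = inhibition above the plate cutoff, the mean of all test compounds on that plate plus 3 SD, cut at about 35% in these data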;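 note: 0% = DMSO alone and 100% = 100 µM mitoxantrone as full dye displacement; higher means more dye released from RNA so lower well fluorescence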
V-ATPase pHluor: alters yeast V-ATPase proton transport. 350,000 tested, 0.37% active. S. cerevisiae, pHLuorin cytosolic pH fluorescence. AID 504577. response, % at 10 µM; in the data active = response mostly above about 7.3%, no sharp cut-off; inactive = mostly below about 5.4%; note: actives read high
B2AR ag: human beta-2 adrenergic receptor agonism by FAP. P07550. Am2.2-beta2AR cells, FAP receptor internalization, flow cytometry. response, % (no concentration beside the values). 340,000 tested, 0.43% active. AID 504454;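 active = response above a set limit, near 3 SD of response in nonfluorescent compounds, cut at about 42% in these data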
Target sequence (P07550 whole entry, looked up): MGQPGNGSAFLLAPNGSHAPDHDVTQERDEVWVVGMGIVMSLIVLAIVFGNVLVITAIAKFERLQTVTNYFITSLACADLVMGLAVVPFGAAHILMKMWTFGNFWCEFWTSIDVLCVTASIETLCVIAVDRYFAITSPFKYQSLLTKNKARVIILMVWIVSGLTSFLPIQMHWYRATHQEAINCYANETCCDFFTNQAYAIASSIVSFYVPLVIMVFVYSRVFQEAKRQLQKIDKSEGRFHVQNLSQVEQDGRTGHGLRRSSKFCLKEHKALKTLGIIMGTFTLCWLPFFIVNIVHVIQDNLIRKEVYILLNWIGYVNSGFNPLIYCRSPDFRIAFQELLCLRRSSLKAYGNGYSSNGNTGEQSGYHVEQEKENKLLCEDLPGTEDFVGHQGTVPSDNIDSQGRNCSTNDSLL
MPTP inh: inhibitors of mitochondrial permeability transition pore. isolated mouse mitochondria, Ca2+ swelling absorbance, 30 min. inhibition, % at 10 µM. 360,000 tested, 1.4% active. AID 602449;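 active = inhibition of 50% or more, scaled per plate between neutral and stimulator controls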;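 note: 0% = DMSO wells given calcium and 100% = 1 mM EGTA wells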
rCAG bind conf: r(CAG) RNA repeat binding, confirmation; shares compounds with rCAG binder; TO-PRO-1 dye displacement fluorescence; inhibition, % at 3 µM; 4,300 tested, 70% active;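 active = inhibition above a per-plate cutoff, the mean inhibition of sample wells plus 3 SD, cut at about 35% in these data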;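 note: loss of TO-PRO-1 fluorescence as compound displaces dye from 1x1 AA loop RNA; 0% = DMSO only wells and 100% = 100 µM mitoxantrone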
DNA CAG counter: counter-screen for rCAG RNA binders: DNA CAG dye complex inhibitors | shares compounds with rCAG binder | inhibition, % at 3 µM | 4,300 tested, 94% active | d(CAG) DNA oligo TO-PRO-1 dye displacement, fluorescence;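 active = inhibition above its plate's cutoff, the mean test-well inhibition plus 3 SD, cut at about 4.8% in these data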;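 note: 0% = DNA dye mix with DMSO and 100% = 100 µM mitoxantrone; hits displace the dye from DNA and so lower well fluorescence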
DNA CAG DR: DNA CAG dye complex inhibition, dose response counter-screen | shares compounds with rCAG binder | DNA CAG/GTC duplex TO-PRO-1 dye displacement fluorescence | IC50, µM | 250 tested, 20% active; in the data active = IC50 below about 10 µM
* = called active by the depositor; i = inactive; . = no result shown.

SMILES	T cell HTS	Exocytosis inh	rCAG binder	V-ATPase pHluor	B2AR ag	MPTP inh	rCAG bind conf	DNA CAG counter	others
CCOC(=O)c1c(NC(=O)/C=C/C(=O)O)sc(C)c1-c1ccc(Cl)cc1	628	6	46*	2	6	2	46*	11*
COC(=O)[C@]12C[C@H](CC(=O)NCc3ccc(C)o3)C(=O)N(Cc3ccc(Cl)cc3Cl)C1=C[C@H](C(C)C)O[C@@H]2C1CC1	.	.	2	.	.	.	.	.
COc1ccc(S(=O)(=O)Nc2ccc(N3CCOCC3)cc2)cc1	259	3	-2	0	-12	0	.	.
COc1ccc(C=NN=C2c3ccccc3-c3ccccc32)cc1O	.	10	18	1	-16	4	.	.
Cc1ccc(NC(=O)NNS(=O)(=O)c2ccc(Br)cc2)cc1	234	0	2	3	11	-2	.	.
COc1ccc(OC)c(NC(=O)Nc2nc(C(N)CCc3ccccc3)cs2)c1 (stereo not drawn)	.	17	17	.	.	3	.	.
CCOc1cc(/C=C2/C(=O)NN(c3cccc(Cl)c3)C2=O)ccc1O	272	-16	46*	-2	8	2	23	7.5*
COc1ccccc1-n1c(C)c(C(=O)O)c2cc(OC)c3ccccc3c21	.	13	41*	1	1	1	26	5.6*
Cc1ccc(-n2c(Cc3cccs3)nnc2SCc2ccc(C#N)cc2)cc1	.	.	1	.	.	.	.	.
Clc1ccc(-c2nc3ccc(Br)cn3c2Cc2cccc(Cl)c2)cc1	.	-1	38*	.	.	2	32	9.2*
Cn1cc(/C=N/NC(=O)c2cc3cc(Br)ccc3o2)c2ccccc21	309	-8	8	-4	-5	2	.	.
CCCc1nc2nc(C)c(NS(=O)(=O)c3ccc(C4CCCCC4)cc3)c(=O)n2[nH]1	195	-1	59*	-1	7	2	62*	16*
O=C(O)CSc1nc(-c2ccc(Cl)cc2)nc2c1oc1ccccc12	624	-1	41*	0	2	1	82*	62*
CC1CCN(S(=O)(=O)c2ccc3c(c2)c(=O)c(C(=O)NCc2cccs2)cn3C)CC1	119	3	43*	8	-7	2	10	7.5*
Cc1ccc2nc(N3C(=O)C(O)=C(C(=O)c4ccc(C)o4)C3c3cccc(O)c3)sc2c1 (stereo not drawn)	234	5	70*	-1	6	-2	69*	33*
COc1ccc(N2CCCN(CC(=O)Nc3ccccc3C)CC2)cc1	.	.	-2	.	.	.	.	.
CCCCCCCCN1C(=O)N2Cc3ccc(C)cc3C2CS1(=O)=O (stereo not drawn)	.	.	-1	.	.	.	.	.
COc1ccccc1NC(=O)OC1CC2CC1[C@H]1CCCCN1[C@H]2Cc1ccccc1 (stereo partly drawn)	.	.	3	.	.	.	.	.
COc1ccc(OC)c(CNc2ccc3c(c2)nc(C)n3C)c1	172	-10	44*	7	-5	-1	2	1
COc1ccc(OC)c(S(=O)(=O)N2CCCCC2C(=O)N2CCN(c3ccccc3F)CC2)c1 (stereo not drawn)	.	.	2	.	.	.	.	.
COc1cc(C2C(C#N)=C(N)Oc3c2ccc2ccccc32)ccc1OCC(=O)Nc1ccc(C)cc1 (stereo not drawn)	211	-6	38*	1	2	0	17	13*
CCOc1cc(/C=C(/C#N)c2ccc(F)cc2)ccc1OCc1ccc(C(=O)O)o1	292	5	69*	-4	7	1	68*	29*
Cc1ccc(C(=O)N(C)[C@H]2C[C@H]3c4[nH]c5c(-c6ccc7c(c6)OCO7)cccc5c4CCN3C[C@H]2[C@H](C)O)cc1	.	.	7	.	.	.	.	.
Cc1ccc(S(=O)(=O)Nc2nc3ccc(S(=O)(=O)N4CCCC4)cc3s2)cc1	359	-1	71*	-1	6	-1	74*	38*
O=C(N/N=C1/CCSC1)c1cc(Br)ccc1O	216	-1	41*	-1	4	0	16	7.3*
SMILES	T cell HTS	Exocytosis inh	rCAG binder	V-ATPase pHluor	B2AR ag	MPTP inh	rCAG bind conf	DNA CAG counter	others
Cc1ccc(C)c(OCC(=O)Nc2cc(NC(=O)COc3cc(C)ccc3C)cc(C(=O)O)c2)c1	157	0	49*	2	6	4	77*	41*
O=S1(=O)c2c(cccc2N2CC[C@@H](O)C2)O[C@H]2CCN1C2	.	.	0	.	.	.	.	.
O=C(O)c1cccc(CSc2nc(-c3ccc(Cl)cc3)cc(C(F)(F)F)n2)c1	274	-1	68*	1	7	-2	71*	33*	DNA CAG DR=i
O=C1COc2ccccc2C(c2nnnn2-c2ccc3ccccc3c2)N1C1CC1 (stereo not drawn)	.	.	3	.	.	.	.	.
CCOC(=O)c1c(NC(=O)C2C3C=CC(C3)C2(C)C(=O)O)sc2c1CCCC2 (stereo not drawn)	338	-6	43*	3	-1	3	46*	15*
COc1ccc(/C=C2/SC(=S)NC2=O)cc1OCc1ccccc1	323	8	30	-3	14	24	.	.
CCOc1cc(C(N)=O)cc(Cl)c1OCc1ccccc1	134	0	-3	-1	2	0	.	.
Cn1c2ccccc2c2cc(/C=N/NC(=O)c3cc(O)ccc3O)ccc21	413	5	66*	-8	8	3	62*	31*
CCC(C(=O)O)n1nnc(-c2ccc(-c3ccc(OC)cc3)cc2)n1 (stereo not drawn)	890	-2	48*	5	-1	-1	36*	10*
COc1cccc(C(=O)Nc2ccc(C(=O)c3ccccc3)cc2)c1	530	18	0	-1	4	0	.	.
CCOC(=O)c1ccc(S(=O)(=O)Nc2cc(S(=O)(=O)Nc3ccc(OC)cc3)ccc2O)cc1	300	5	62*	4	1	2	52*	22*
CCN(CC)c1ccc(C(=O)OCc2cc(=O)oc3cc(O)ccc23)cc1	185	-3	36*	-3	29	1	43*	19*
COC(=O)c1cc(-c2cccc(OC(F)(F)F)c2)c(=O)n2c1CCC2	.	.	-2	.	.	.	.	.
O=c1/c(=C\c2cccnc2)sc2nc3ccccc3n12	.	2	.	-1	-6	0	.	.
CC(C)c1ccc(NC(=O)CSc2nc3ccsc3c(=O)n2CCC(=O)O)cc1	331	-6	36*	6	1	1	32	7.8*
O=S(=O)(c1cccc(Br)c1)N1CCN(c2ncnc3scc(-c4ccccc4)c23)CC1	.	0	3	-3	-8	-2	.	.
O=C(C1=NN[C@@H]2C(=O)N(c3cccc(C(F)(F)F)c3)C(=O)[C@H]12)C(c1ccccc1)c1ccccc1	351	8	55*	8	9	8	27	8.9*
